Assays:
[1] = target: T1, Protein deacetylase HDAC6 (Homo sapiens) (UniProt Q9UBN7); assay: Inhibition of HDAC6 in human RH4 cells assessed as acetylated alpha-tubulin level at 50 uM in presence of vorinostat incubated for 96 hrs by Western blot analysis (reference value: 1); type: cell-based
T1 sequence (whole entry): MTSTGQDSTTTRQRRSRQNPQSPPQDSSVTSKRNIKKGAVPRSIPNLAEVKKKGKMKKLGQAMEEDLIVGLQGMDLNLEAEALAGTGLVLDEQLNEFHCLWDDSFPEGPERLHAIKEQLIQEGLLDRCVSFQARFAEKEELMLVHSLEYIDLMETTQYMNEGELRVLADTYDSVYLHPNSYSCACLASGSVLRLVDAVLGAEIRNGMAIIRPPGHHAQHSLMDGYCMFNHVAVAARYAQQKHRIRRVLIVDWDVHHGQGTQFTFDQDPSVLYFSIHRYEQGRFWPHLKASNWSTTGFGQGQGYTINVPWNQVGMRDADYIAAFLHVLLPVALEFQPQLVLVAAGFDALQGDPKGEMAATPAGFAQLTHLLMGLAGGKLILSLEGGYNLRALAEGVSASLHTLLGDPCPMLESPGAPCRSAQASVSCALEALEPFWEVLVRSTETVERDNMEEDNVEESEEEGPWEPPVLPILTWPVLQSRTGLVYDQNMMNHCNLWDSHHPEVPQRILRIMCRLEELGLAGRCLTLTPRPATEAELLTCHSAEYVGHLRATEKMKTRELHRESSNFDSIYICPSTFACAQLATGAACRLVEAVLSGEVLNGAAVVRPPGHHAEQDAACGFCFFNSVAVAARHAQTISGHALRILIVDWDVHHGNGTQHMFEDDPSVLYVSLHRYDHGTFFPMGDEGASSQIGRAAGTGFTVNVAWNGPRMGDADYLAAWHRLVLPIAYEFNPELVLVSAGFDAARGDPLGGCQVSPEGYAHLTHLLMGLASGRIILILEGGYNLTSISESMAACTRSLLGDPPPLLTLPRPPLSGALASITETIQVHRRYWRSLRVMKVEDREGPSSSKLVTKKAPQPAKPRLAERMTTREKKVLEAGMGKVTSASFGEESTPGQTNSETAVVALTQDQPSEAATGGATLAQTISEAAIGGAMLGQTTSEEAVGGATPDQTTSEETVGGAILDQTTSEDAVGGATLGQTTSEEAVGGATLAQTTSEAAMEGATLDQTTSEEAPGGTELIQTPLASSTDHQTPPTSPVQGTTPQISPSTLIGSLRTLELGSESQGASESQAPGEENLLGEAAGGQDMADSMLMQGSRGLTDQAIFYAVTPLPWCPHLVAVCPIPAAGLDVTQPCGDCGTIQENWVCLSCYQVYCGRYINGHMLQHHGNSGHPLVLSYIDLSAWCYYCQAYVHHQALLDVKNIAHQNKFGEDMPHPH
How it was run: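 RH4 cells co-treated with EZH2 inhibitor at 50 μM plus HDAC inhibitor at 0.15 μM; Western blot after 72 or 96 h for H3K27me3 or acetyl-tubulin, vinculin loading control; densitometry normalized to loading control then DMSO vehicle.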

[2] = target: T2, Histone-lysine N-methyltransferase EZH2 (Homo sapiens, UniProt Q15910); assay: Inhibition of EZH2 in human U937 cells assessed as H3K27me3 level at 50 uM incubated for 120 hrs by Western blot analysis; type: cell-based; conditions: U-937
Target sequence in this assay (Q15910 whole entry, looked up): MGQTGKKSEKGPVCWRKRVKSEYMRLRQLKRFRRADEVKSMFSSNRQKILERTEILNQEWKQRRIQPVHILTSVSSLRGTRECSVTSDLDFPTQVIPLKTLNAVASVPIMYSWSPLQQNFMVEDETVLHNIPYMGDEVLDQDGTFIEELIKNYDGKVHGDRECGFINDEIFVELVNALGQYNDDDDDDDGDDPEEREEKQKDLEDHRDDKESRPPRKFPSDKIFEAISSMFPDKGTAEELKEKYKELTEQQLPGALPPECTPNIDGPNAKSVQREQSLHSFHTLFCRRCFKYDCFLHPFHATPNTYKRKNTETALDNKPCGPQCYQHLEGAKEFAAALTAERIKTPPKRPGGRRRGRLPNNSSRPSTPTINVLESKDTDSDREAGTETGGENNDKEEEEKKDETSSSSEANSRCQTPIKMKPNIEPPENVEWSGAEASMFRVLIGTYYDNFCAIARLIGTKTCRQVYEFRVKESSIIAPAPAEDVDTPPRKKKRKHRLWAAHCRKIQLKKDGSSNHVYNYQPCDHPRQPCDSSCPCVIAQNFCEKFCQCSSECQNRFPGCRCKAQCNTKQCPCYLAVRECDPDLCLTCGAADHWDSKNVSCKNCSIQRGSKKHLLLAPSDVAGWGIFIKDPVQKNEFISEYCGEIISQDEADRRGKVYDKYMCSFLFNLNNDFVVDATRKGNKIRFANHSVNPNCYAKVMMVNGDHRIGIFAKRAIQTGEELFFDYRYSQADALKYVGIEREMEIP

[3] = target: T2, Histone-lysine N-methyltransferase EZH2; assay: Inhibition of human EZH2 using core histone as substrate incubated for 1 hr by fluorescence based assay
Target sequence in this assay (Q15910 whole entry): as the sequence (Q15910 whole entry, looked up) above

[4] = system: U-937; assay: Induction of differentiation of human U937 cells assessed as increase in CD11b level at 10 uM incubated for 72 hrs by flow cytometry analysis; type: functional
How it was run: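 U937 cells were treated for 72 h at 10 and 25 μM, and surface CD11b expression was measured as a differentiation marker.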

[5] = Induction of apoptosis in human RH4 cells assessed as viable cells at 28 uM incubated for 72 hrs by annexin V-FITC staining based flow cytometry (reference value: 86.6 %); type: functional; conditions: Rh4, 72 h, read-out: Activity
[6] = target: Histone deacetylase 2 (Homo sapiens, UniProt Q92769)
Sequence of Histone deacetylase 2 (Q92769 whole entry): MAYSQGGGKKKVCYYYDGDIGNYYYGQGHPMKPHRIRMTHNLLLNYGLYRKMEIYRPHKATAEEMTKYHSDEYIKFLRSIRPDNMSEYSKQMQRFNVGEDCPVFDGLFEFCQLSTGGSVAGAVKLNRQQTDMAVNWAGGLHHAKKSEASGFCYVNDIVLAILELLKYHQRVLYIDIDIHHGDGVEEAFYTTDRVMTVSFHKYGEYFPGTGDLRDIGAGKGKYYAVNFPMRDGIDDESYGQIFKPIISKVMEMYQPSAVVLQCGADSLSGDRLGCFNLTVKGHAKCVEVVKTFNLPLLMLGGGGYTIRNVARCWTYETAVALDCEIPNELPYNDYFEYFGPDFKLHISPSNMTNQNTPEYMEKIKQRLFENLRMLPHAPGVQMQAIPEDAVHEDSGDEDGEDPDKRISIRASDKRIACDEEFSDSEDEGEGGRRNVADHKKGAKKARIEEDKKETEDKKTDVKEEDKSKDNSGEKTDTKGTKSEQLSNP

[7] = target: T3, Histone deacetylase 8 (Homo sapiens, UniProt Q9BY41); assay: Inhibition of human recombinant HDAC8 using AMC-K(Ac)GL as substrate by fluorescence based assay
T3 sequence (Q9BY41 whole entry): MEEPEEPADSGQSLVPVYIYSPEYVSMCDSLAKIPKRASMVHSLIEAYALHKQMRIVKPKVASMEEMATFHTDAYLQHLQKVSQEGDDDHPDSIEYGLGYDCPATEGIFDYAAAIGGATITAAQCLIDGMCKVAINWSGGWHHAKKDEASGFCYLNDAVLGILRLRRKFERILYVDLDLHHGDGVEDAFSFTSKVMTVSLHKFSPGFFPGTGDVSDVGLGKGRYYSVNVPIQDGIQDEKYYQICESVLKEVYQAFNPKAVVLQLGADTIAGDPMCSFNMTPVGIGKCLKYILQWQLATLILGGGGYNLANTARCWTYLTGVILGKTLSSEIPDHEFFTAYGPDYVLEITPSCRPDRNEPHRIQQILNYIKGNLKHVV

[8] = Induction of apoptosis in human RH4 cells assessed as viable cells at 14 uM incubated for 72 hrs by annexin V-FITC staining based flow cytometry (reference value: 86.6 %); type: functional; conditions: Rh4, 72 h, read-out: Activity
[9] = Cell cycle arrest in human RH4 cells assessed as subG1 accumulation at 28 uM incubated for 72 hrs by propidium iodide staining based flow cytometry (reference value: 1.9 %); type: functional
[10] = target: T4, Protein deacetylase HDAC6 (Homo sapiens, UniProt Q9UBN7); assay: Inhibition of human recombinant HDAC6 using AMC-K(Ac)GL as substrate by fluorescence based assay
T4 sequence (Q9UBN7 whole entry): T1 sequence (whole entry)

[11] = Cell cycle arrest in human RH4 cells assessed as S accumulation at 14 uM incubated for 72 hrs by propidium iodide staining based flow cytometry (reference value: 29.9 %); type: functional
[12] = Cytotoxicity against human RH4 cells assessed as reduction in cell viability incubated for 72 hrs by CellTiter-Glo Luminescent cell viability assay; type: functional, cell-based; conditions: Rh4, 72 h
How it was run: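 Antiproliferative IC50 after 72 h of treatment. Values are means of three independent experiments, each measured in triplicate, ± SD.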

[13] = system: U-937; assay: Cell cycle arrest in human U937 cells assessed as subG1 accumulation at 25 uM incubated for 72 hrs by propidium iodide staining based flow cytometry (reference value: 4.9 %); type: functional
[14] = system: U-937; assay: Induction of apoptosis in human U937 cells assessed as necrotic cells at 10 uM incubated for 72 hrs by annexin V-FITC staining based flow cytometry (reference value: 0.5 %); type: functional
[15] = Induction of apoptosis in human RH4 cells assessed as necrotic cells at 28 uM incubated for 72 hrs by annexin V-FITC staining based flow cytometry (reference value: 0.4 %); type: functional
[16] = Cytotoxicity against human RH4 cells assessed as reduction in cell viability at 35 uM incubated for 96 hrs by CellTiter-Glo Luminescent cell viability assay relative to control; type: functional; conditions: Rh4, 96 h
How it was run: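 Viability of U937 (5–25 μM) and RH4 (5–35 μM) cells after 48, 72 and 96 h of treatment at increasing concentrations.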

Row | Compound | fold change (FC) [1] | fold change (FC) [2] | IC50 [3] [µM] | fold change (FC) [4] | viability at 28 µM [5] [%] | IC50 [6] [nM] | IC50 [7] [nM] | viability at 14 µM [8] [%] | Activity [9] [%] | IC50 [10] [nM] | Activity [11] [%] | IC50 [12] [µM] | Activity [13] [%] | Activity [14] [%] | Activity [15] [%] | inhibition at 35 µM [16] [%]
1 | Cc1cc(C)c(CNC(=O)c2cc(C)n(-c3ccccc3)c2C)c(=O)[nH]1 | 1.3 | 0.7 | 5.78 |  |  |  |  |  |  |  |  |  |  |  |  | 
2 | Cc1cc(C)c(CNC(=O)c2cc(C)n(-c3cccc(NC(=O)CCCCCCC(=O)NO)c3)c2C)c(=O)[nH]1 |  |  | 7.37 | 2 | 68.7 | 1330 | 110 | 82.5 | 28.1 | 5 | 30.3 | 13 | 36.1 | 0.1 | 0.4 | 90

Source: ChEMBL document CHEMBL4613315, “Design of First-in-Class Dual EZH2/HDAC Inhibitor: Biochemical Activity and Biological Evaluation in Cancer Cells” (ACS Med Chem Lett, 2020)
